A word on the ED50: it is the dose that gives a 50% effect, or the effect in half of the subjects. In general, inhibition refers to the percentage by which the read-out fell short of the control. A low value points to a response near the control. For orientation: IC50 means the midpoint of a concentration-inhibition curve.

The values below come from ChEMBL document CHEMBL1157559, “Synthesis and biological evaluation of novel pyrazolyl-2,4-thiazolidinediones as anti-inflammatory and neuroprotective agents” (Bioorg Med Chem, 2010).

For one experiment, the system named is Rattus norvegicus. As to the kind of experiment: Antiinflammatory activity in po dosed Wistar albino rat acute inflammatory model assessed as inhibition of formalin-induced paw edema administered 1 hr before formalin challenge measured after 3 hrs by plethysmometer. It is filed as functional. In outline: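 Rats dosed orally at 5, 10, 20, 40 and 50 mg/kg body weight. Edema volume inhibition measured 3 h after subplantar formalin (2%, 0.1 mL), and ED50 determined from these doses.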

In experiment [1] the target is T1, Prostaglandin G/H synthase 2 (Homo sapiens) (UniProt P35354).
T1 sequence (whole entry): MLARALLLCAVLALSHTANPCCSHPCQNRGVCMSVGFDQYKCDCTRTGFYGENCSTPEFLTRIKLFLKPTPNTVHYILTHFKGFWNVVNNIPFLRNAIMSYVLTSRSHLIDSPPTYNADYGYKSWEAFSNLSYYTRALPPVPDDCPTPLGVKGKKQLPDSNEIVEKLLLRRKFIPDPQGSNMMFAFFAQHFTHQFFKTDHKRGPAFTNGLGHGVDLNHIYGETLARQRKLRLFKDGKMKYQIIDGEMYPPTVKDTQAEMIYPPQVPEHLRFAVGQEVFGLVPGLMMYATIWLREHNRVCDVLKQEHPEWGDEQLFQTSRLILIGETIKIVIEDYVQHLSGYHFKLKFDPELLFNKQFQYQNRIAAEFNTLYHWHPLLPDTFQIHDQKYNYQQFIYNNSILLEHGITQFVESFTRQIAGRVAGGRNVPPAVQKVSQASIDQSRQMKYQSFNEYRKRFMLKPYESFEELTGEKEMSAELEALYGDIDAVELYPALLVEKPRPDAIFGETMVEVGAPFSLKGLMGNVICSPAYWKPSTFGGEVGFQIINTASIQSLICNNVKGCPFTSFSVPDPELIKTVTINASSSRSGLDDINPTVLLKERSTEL
To be noted: at 10 µM.

The next experiment has as its system SH-SY5Y. The experiment is described as follows: Antineurotoxicity in human SH-SY5Y cells assessed as inhibition human THP1 cell supernatant-induced cytotoxicity compound pretreated 24 to 48 hrs to THP1 cells measured after 72 hrs of supernatant addition. Format: functional, cell-based. Summed up: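 THP-1 cells in DMEM-F12 with 5% FBS, pretreated 15 min with compound or DMSO, then stimulated with LPS 0.5 µg/mL plus IFN-γ 150 U/mL for 24 or 48 h. Cell-free supernatant transferred to SH-SY5Y cells plated 24 h earlier. After 72 h, viability by LDH release and MTT. IC50 from curves of at least three independent experiments.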

Structures are written as SMILES.

In the case of `O=C1NC(=O)/C(=C/c2cn(-c3ccc([N+](=O)[O-])cc3)nc2-c2ccc(Cl)cc2)S1`, the ED50 in the experiment with Rattus norvegicus was found to be 15.2 mg/kg. Also, in experiment [1], the inhibition was 19.4%. Moreover, the IC50 in the experiment with SH-SY5Y came to 2000 nM.
